Experimental data reported in ChEMBL document CHEMBL2321851, “Synthesis and biological evaluation of novel coumarin-pyrazoline hybrids endowed with phenylsulfonyl moiety as antitumor agents” (Eur J Med Chem, 2013).
Activity calls are given as the source filed them.

Tests used:
Type in all cases: functional, cell-based
NCI-H322M = assay: Growth inhibition of human NCI-H322M cells at 10 uM after 48 hrs by sulforhodamine B assay
How it was run: (§1)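 NCI-60 one-dose primary screen at 10^-5 M. Cells grown in RPMI 1640 with 5% FBS and 2 mM L-glutamine and plated by doubling time. Preincubated 24 h at 37 °C under 5% CO2. Drug exposure 48 h. Cells fixed with cold TCA and stained with 0.4% SRB; absorbance read at 515 nm. Reported as percent growth of treated versus untreated control.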

EKVX = assay: Growth inhibition of human EKVX cells at 10 uM after 48 hrs by sulforhodamine B assay
How it was run: (§2)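 Single-dose primary screen at 10^-5 M across the ~60-line panel grown in RPMI 1640 with 5% FBS and 2 mM glutamine, 48 h exposure at 37 °C. Cells TCA-fixed and SRB-stained, absorbance at 515 nm. Output is percent growth of treated versus untreated control cells.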

SK-MEL-2 = assay: Growth inhibition of human SK-MEL-2 cells at 10 uM after 48 hrs by sulforhodamine B assay; how it was run: as §1
SF-539 = assay: Growth inhibition of human SF539 cells at 10 uM after 48 hrs by sulforhodamine B assay; how it was run: as §1
NCI-H460 = assay: Growth inhibition of human NCI-H460 cells at 10 uM after 48 hrs by sulforhodamine B assay; how it was run: as §1
SNB-75 = assay: Growth inhibition of human SNB75 cells at 10 uM after 48 hrs by sulforhodamine B assay; how it was run: as §1
Hs-578T = assay: Growth inhibition of human Hs 578T cells at 10 uM after 48 hrs by sulforhodamine B assay; how it was run: as §2
HT-29 = assay: Growth inhibition of human HT-29 cells at 10 uM after 48 hrs by sulforhodamine B assay; how it was run: as §2
A549 = assay: Growth inhibition of human A549/ATCC cells at 10 uM after 48 hrs by sulforhodamine B assay; how it was run: as §2
OVCAR-8 = assay: Growth inhibition of human OVCAR8 cells at 10 uM after 48 hrs by sulforhodamine B assay; how it was run: as §1
SR = assay: Growth inhibition of human SR cells at 10 uM after 48 hrs by sulforhodamine B assay
How it was run: (§3)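 NCI-60 one-dose primary screen at 10^-5 M. Cells were grown in RPMI 1640 with 5% FBS and 2 mM L-glutamine and plated at 5,000–40,000 cells/well depending on doubling time. After 24 h preincubation at 37 °C in 5% CO2, drug was added for 48 h. Cells were fixed with TCA and stained with SRB, and absorbance was read at 515 nm. Values are growth percent versus untreated control.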

UO-31 = assay: Growth inhibition of human UO31 cells at 10 uM after 48 hrs by sulforhodamine B assay; how it was run: as §3
HOP-92 = assay: Growth inhibition of human HOP92 cells at 10 uM after 48 hrs by sulforhodamine B assay; how it was run: as §2
KM12 = assay: Growth inhibition of human KM12 cells at 10 uM after 48 hrs by sulforhodamine B assay; how it was run: as §2
OVCAR-3 = assay: Growth inhibition of human OVCAR3 cells at 10 uM after 48 hrs by sulforhodamine B assay; how it was run: as §1
OVCAR-4 = assay: Growth inhibition of human OVCAR4 cells at 10 uM after 48 hrs by sulforhodamine B assay; how it was run: as §1
CCRF-CEM = assay: Growth inhibition of human CCRF-CEM cells at 10 uM after 48 hrs by sulforhodamine B assay; how it was run: as §2

Measured: growth inhibition (GI)

COc1ccc2ccc(=O)oc2c1C1=NN(S(=O)(=O)c2ccccc2)C(c2ccc(C)o2)C1 (centres undefined)
inactive: all assays above

COc1ccc2ccc(=O)oc2c1C1=NN(S(=O)(=O)c2ccccc2)C(c2ccc(SC)cc2)C1 (centres undefined)
inactive: all assays above
